We go through three molecules from PMC8958665 (ACS infectious diseases, 2021).

Values after ≈ are worked out from the molar mass of the structure shown. Like-named read-outs stand apart in the source and are kept apart here.

Usually MIC stands for the lowest concentration that inhibits growth of the organism. One may read the IC50 as the concentration that gives 50% inhibition.

Test [1] deals with K. pneumoniae B9 (KPB9). The experiment in a line: Broth microdilution colistin potentiation, KPB9. It is filed as cell-based, Klebsiella pneumoniae.
The subject of test [2] is A. baumannii 4106 (AB4106). The experiment in a line: Broth microdilution colistin potentiation, AB4106. It counts as cell-based, Acinetobacter baumannii.
The test system of test [3] is K. pneumoniae B9 (KPB9). The experiment in a line: Broth microdilution standalone MIC, KPB9. It counts as cell-based. Particulars: Klebsiella pneumoniae, read-out: standalone MIC against KPB9.
Test [4] has as its system A. baumannii 4106 (AB4106). The experiment in a line: Broth microdilution standalone MIC, AB4106. It is filed as cell-based. Particulars: Acinetobacter baumannii, read-out: standalone MIC against AB4106.
A further test relates to NF-κB. The experiment in a line: NF-κB luciferase reporter assay in HEK293 recombinant cells. It is filed as cell-based. Particulars: Homo sapiens, HEK293, read-out: Inhibition of NF-κB IC50.
The subject of test [5] is colistin-resistant K. pneumoniae strains. The experiment in a line: Colistin potentiation, panel of colistin-resistant K. pneumoniae strains. It counts as cell-based, Klebsiella pneumoniae. Particulars: no adjuvant. The method, boiled down: (§1)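 Broth microdilution in CAMHB: strains are grown 6 h and diluted to 5 × 10^5 CFU/mL. Test compound is added from DMSO stock, and colistin (from water stock) is serially diluted in the compound-dosed suspension. An undosed aliquot gives the colistin MIC alone. Plates are incubated stationary at 37 °C for 16 h and read at OD600. MIC is 90% growth inhibition versus untreated. Run in duplicate, repeated at least twice.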

The subject of test [6] is colistin-resistant A. baumannii strains. It is filed as cell-based, Acinetobacter baumannii. Particulars: no adjuvant.
Test [7] has as its system P. aeruginosa strains TRPA161 and TRPA162. The experiment in a line: Colistin potentiation, colistin-resistant P. aeruginosa strains. It is filed as cell-based, Pseudomonas aeruginosa. Particulars: no adjuvant. The gist of the method:
as §1

Another test has as its system AB4106. The experiment in a line: MIC in the presence of polymyxin B nonapeptide. Particulars: 10 μg/mL. It is filed as cell-based, Acinetobacter baumannii.

As to `O=C(Nc1cc(C(F)(F)F)cc(C(F)(F)F)c1)c1cc(Cl)ccc1O` [IMD-0354 4, IMD-0354], the “KPB9 colistin MIC in the presence of compound” value with K. pneumoniae B9 (KPB9) [1] (compound at 5 μM, KPB9) worked out at 0.5 µg/mL. Moreover, the “KPB9 fold reduction of colistin MIC” value in the test on K. pneumoniae B9 (KPB9) [1] (compound at 5 μM, vs colistin alone (512 μg/mL)) amounted to 1024 fold. Also, the “AB4106 colistin MIC in the presence of compound” value in [2] (compound at 5 μM, AB4106) turned out to be 2 µg/mL. Besides, in [2] (compound at 5 μM, vs colistin alone (2048 μg/mL)), the “AB4106 fold reduction of colistin MIC” value was determined as 1024 fold. For the same molecule, the MIC (in the test with K. pneumoniae B9 (KPB9) [3]; in test [4]) was 50 µM (≈ 19.2 µg/mL) throughout. In addition, in the test on NF-κB, the IC50 turned out to be 1.07 ± 0.06 µM.

Regarding colistin, the “KPB9 MIC of colistin alone” value in the test on K. pneumoniae B9 (KPB9) [1] (no adjuvant) turned out to be 512 µg/mL. For the same molecule, the “AB4106 MIC of colistin alone” value in test [2] (no adjuvant) is 2048 µg/mL. The “colistin MIC alone” value in [5] (strain KP C3) was determined as 128 µg/mL; in [5] (strain KP E2), 512 µg/mL; in test [5] (strain KP F3), 128 µg/mL; in [5] (strain KP F9), 256 µg/mL; in test [5] (strain KP F2210291 mcr-1), 16 µg/mL; in test [5] (strain KP H2) it was 256 µg/mL. For the same molecule, the “colistin MIC alone” value in test [5] (strain KP I2) was 512 µg/mL; in test [6] (strain AB 1E4), above 512 µg/mL; in [6] (strain AB 1F9), above 512 µg/mL; in test [6] (strain AB 1G2), above 512 µg/mL; in [6] (strain AB 2A8), above 512 µg/mL; in test [6] (strain AB 3941), 1024 µg/mL. The “colistin MIC alone” value is 2048 µg/mL in test [6] (strain AB 4112), 64 µg/mL in test [6] (strain AB 17978 mcr-1), 1024 µg/mL in [7] (strain TRPA 161) and 1024 µg/mL in [7] (strain TRPA 162).

As to polymyxin B nonapeptide [PMBN], in the test with AB4106, the “toxicity against AB4106” value is on record as “no toxicity”.
